# Assay outcomes deposited in PubChem BioAssay by Broad Institute.
# The list is not random: actives were taken first. Their share in the collection is about 2.9%.
# FGF22 binding: binders of human FGF22 protein, primary screen, FGF22 synaptogenesis inhibitor project, biophysical, thermal shift, single point. activity (Tm shift, normalised), % at 9.99 µM. Fibroblast growth factor 22 (Homo sapiens), Q9HCT0. hit rate 1.5% among 340,000. recombinant FGF22 thermal shift, SYPRO orange fluorescence; percent of sucrose octasulfate shift, DMSO zero. AID 651658, 2012;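 active = mean Tm shift, scaled 0 neutral to 100 positive control, at about 1.3% or above, every replicate too, limit read from the data; inconclusive = no clear call, values can overlap the other calls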
# Target sequence (Q9HCT0 whole entry, looked up): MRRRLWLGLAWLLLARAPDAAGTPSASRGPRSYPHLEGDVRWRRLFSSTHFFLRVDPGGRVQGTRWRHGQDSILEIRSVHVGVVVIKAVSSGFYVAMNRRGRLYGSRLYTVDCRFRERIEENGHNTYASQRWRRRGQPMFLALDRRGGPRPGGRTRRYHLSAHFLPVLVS
# Ecoli rRNA inh: reduced GFP signal of wild-type E. coli, primary screen, bacterial rRNA inhibitor project, GFP/RFP fluorescence, OD600, single point; E. coli WT GFP vs humanized-ribosome RFP mutants, 24 h; hits give low values; DMSO median 0, no signal -100; GFP signal change (wild-type ribosome), % (no concentration beside the values); hit rate 1.6% among 350,000; AID 720706, 2013;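 active = significant combined selectivity score with lowered wild-type GFP, culture density cut under 30%, mutant RFP and density less affected; inactive = any of these conditions unmet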
# PglD inh: C. jejuni PglD acetyltransferase inhibitors, primary screen, biochemical, DTNB colorimetric, single point; UDP-N-acetylbacillosamine N-acetyltransferase PglD (Campylobacter jejuni); purified PglD enzyme, DTNB colorimetric CoA detection; inhibition, % at 12.5 µM; hit rate 0.098% among 360,000; AID 602405, 2012; in the data active = inhibition above about 16%, passing the limit was not always enough; inconclusive = no clear call, values can overlap the other calls
# PGC1a acetyl inh: inhibitors of PGC1a acetylation signal, primary screen, cell-based, U2OS, AlphaScreen, inhibitor mode | AlphaScreen anti-acetyl-lysine; with virally co-expressed GCN5 acetyltransferase | inhibition, % at 15.6 µM | hit rate 0.17% among 350,000 | AID 651687, 2012;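 active = every replicate shows inhibition of at least 40%; inconclusive = mean inhibition at least 40% but some replicate below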;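 note: 0% = neutral control wells and 100% = positive control wells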
# Vif inh: HIV Vif self-association inhibitors, primary screen, imaging, HEK293T, single point; hit rate 0.35% among 340,000; HEK293T cells, Vif self-association by quenched fluorescence, 24 h; inhibition, % at 7.49 µM; in the data active = inhibition above about 50%, passing the limit was not always enough; inconclusive = no clear call, values can overlap the other calls; inactive = below about 31%
# Cneo AK release: Cryptococcus neoformans cell lysis inducers, primary screen, AK release luminescence, single concentration. C. neoformans lysis, adenylate kinase release luminescence, 4 h; normalised: neutral wells 0, clomiphene wells 100. lysis activity, % at 15 µM. AID 651654, 2012. hit rate 0.2% among 360,000;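 active = mean lysis activity across replicates of at least 80%, whatever share of replicates individually reach that level; inactive = mean lysis activity below 80%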
#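 Material: C. neoformans cells | Amount: Yeast cell density of 5 × 10^6 cells/mL | Medium: Fresh YPD growth medium | Dosing: Single dose | Times: Static 4 h at 37 °C with compound, 1 h detection | Detection: AK luminescence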
# C2C12 COX5a inh: inhibitors of PGC-1a-driven COX5a expression, dose response, cell-based, C2C12 myotubes, RT-qPCR, cherry-picked samples. shares compounds with PGC1a acetyl inh. C2C12 myotubes PGC-1a adenovirus. maximal activity, %. 45 tested, under 10 active. AID 743461, 2014;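 active = fitted dose curve reaching 40% activity at or below the highest valid dose tested; inconclusive = flat fit between 30% and 70%, or an unusable fit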
# AID743468: change in PGC-1a target gene PDK4 expression, dose response, C2C12 myotubes, RT-qPCR, cherry-pick; shares compounds with PGC1a acetyl inh; PDK4 expression increase, % at 19.5 µM; PGC-1a adenovirus, PDK4 mRNA qPCR; 45 tested, under 10 active;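 active = fitted curve reaching a 40% PDK4 expression rise at or below the top valid tested dose; inconclusive = no clear call, values can overlap the other calls; inactive = the rest, including shifts the wrong way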
# * hit, by the source's call; ? = inconclusive; / = no result shown.
SMILES,FGF22 binding,Ecoli rRNA inh,PglD inh,PGC1a acetyl inh,Vif inh,Cneo AK release,C2C12 COX5a inh,AID743468
Cc1cccc(NC(=O)CNC(=O)Cn2ncc(Cl)c(Cl)c2=O)c1C,/,/,-2,?,57*,-1,-39,26
CC1=C(Cl)C2=NS(=O)(=O)CCN2C=C1Cl,0,14,/,?,11,/,-23,0
CC[C@H](C)[C@H](NC(=O)c1ccc(Cl)cc1)C(=O)OCC(=O)c1ccc2c(c1)NC(=O)CO2,/,/,5,?,5,-5,-16,5
CS(=O)c1nc(-c2ccc(Br)cc2)cc(-c2ccccc2)c1C#N (stereo not given),0,8,-4,91*,-5,4,-38,11
Cn1ccc2c(-c3ccc(F)cc3)cc3c(c21)C1CCC3C1 (stereo not given),0,-2,2,-19,/,1,/,/
COc1ccc(NC(=O)Nc2ccc3c(c2)C(=O)N([C@@H](C)CO)C[C@@H](C)[C@@H](CN(C)C(=O)NC2CCCCC2)O3)cc1,-1,-1,4,4,/,-8,/,/
N#C[C@@H]1[C@@H](c2ccccc2-c2ccccc2F)[C@H](CO)N1C(=O)C1CCOCC1,0,0,/,0,/,/,/,/
O=C(C1CC1)N1CCCCN2[C@@H](CO)[C@@H](c3ccc(-c4ccncc4)cc3)[C@@H]2C1,/,/,4,4,/,-3,/,/
C[C@@H]1CN([C@@H](C)CO)C(=O)c2cc(C#Cc3cccc(F)c3)cnc2O[C@@H]1CN(C)C(=O)C1CCC1,0,2,3,-1,/,49,/,/
C/C=C/c1ccc(C2[C@H]3CNC[C@@H]2N3S(=O)(=O)Cc2ccccc2)cc1 (stereo not given in full),/,5,/,/,/,/,/,/
CNC(=O)C[C@@H]1CC[C@@H]2[C@H](COC[C@@H](O)CN2Cc2ccc(Cl)c(Cl)c2)O1,0,-5,-1,1,/,-4,/,/
CC(C)C(=O)Nc1cc(S(=O)(=O)Nc2ccc(Cl)cc2)ccc1Cl,0,1,/,/,2,/,/,/
COc1ccccc1-c1ccc([C@@H]2[C@@H]3CN(S(=O)(=O)c4ccc(-c5ccccc5)cc4)C[C@H]2N3)cc1,/,-56,/,-56,/,/,-34,-44
CN(C)CC(=O)Nc1ccc2c(c1)[C@H]1C[C@H](CC(=O)NCC3CC3)O[C@H](CO)[C@H]1O2,0,3,1,-3,/,0,/,/
COc1ccccc1C#Cc1ccc2c(c1)O[C@@H](CN(C)Cc1cccnc1)[C@H](C)CN([C@H](C)CO)S2(=O)=O,0,/,1,43*,/,46,11,?
O=c1cc(CSc2ccccn2)[nH]c(=O)[nH]1,/,/,6,?,-5,-1,-27,-6
CC(C)c1cn(CC[C@H]2CC[C@@H](NC(=O)C3CC3)[C@@H](CO)O2)nn1,0,0,-4,-1,/,-16,/,/
COc1ccc(NC(=O)Cc2ccccc2)cn1,0,19,-2,/,-2,1,/,/
CCN1CCN(Cc2ccc(NC(=O)c3cc(NC(=O)c4cncc(-c5ccc(C#N)cc5)c4)cc(OC)c3)cc2C(F)(F)F)CC1,0,0,0,86*,-5,6,-46,1
Cc1nc2ccccn2c1C(=O)/C=C/c1ccc(F)cc1,/,/,-4,?,10,-3,-23,6
CCOC(=O)C1CN(Cc2ccccc2)C(=O)C1=O (stereo not given),0,4,-2,7,0,2,/,/
C[C@H](CO)N1C[C@H](C)[C@H](CN(C)Cc2ccc3c(c2)OCO3)OCCCC[C@H](C)Oc2ccc(NS(C)(=O)=O)cc2C1=O,-1,0,5,-2,/,53,/,/
C[C@H](CO)N1C[C@H](C)[C@@H](CN(C)Cc2cccnc2)Oc2ncc(C#Cc3cccnc3)cc2C1=O,1,1,3,14,/,0,/,/
Cc1nc(Nc2ccc(S(N)(=O)=O)cc2)sc1C(=O)Nc1ccccc1,0,-35*,/,?,1,/,-26,-8
O=C(C[C@H]1CC[C@@H](NC(=O)c2ccccc2)[C@H](CO)O1)Nc1ccc(-c2ccccc2)cc1,0,-6,2,44*,/,1,-29,-29
SMILES,FGF22 binding,Ecoli rRNA inh,PglD inh,PGC1a acetyl inh,Vif inh,Cneo AK release,C2C12 COX5a inh,AID743468
Nc1ncnc(NCc2ccc(F)cc2)c1[N+](=O)[O-],1,23,/,50*,-1,/,-25,32
Cc1cc2c(c(/C=C/C(=O)c3ccccc3)c1)OC1(C=C2)Oc2ccccc2C(=O)N1C (stereo not given),0,-1,/,50*,1,/,-44,-53
C[C@H](CO)N1C[C@H](C)[C@@H](CN(C)C(=O)C2CCCCC2)Oc2cc(C#Cc3ccncc3)ccc2S1(=O)=O,0,-10,-3,?,/,0,-21,-2
Cc1ccc(S(=O)(=O)N2C[C@H]3C(=O)C[C@@H](c4ccccc4)N(S(=O)(=O)c4ccc(C)cc4)[C@H]3C[C@H]2c2cccc3ccccc23)cc1,0,7,3,-7,9,1,/,/
CN1C(=O)c2cc(NC(=O)C3CC3)ccc2OC[C@@H]2O[C@@H](CC(=O)O)CC[C@H]21,/,2,/,-5,/,/,/,/
C[C@H]1CN([C@@H](C)CO)S(=O)(=O)c2ccc(-c3ccccc3)cc2O[C@@H]1CN(C)Cc1cccc(F)c1,0,2,0,48*,/,8,-51,-20
CCOc1cc(CNC2CCCC2)cc(Cl)c1OCc1ccc(F)cc1,/,/,3,78*,7,7,-27,-9
Fc1ccc(NC(=S)Nc2ccc(F)c(Cl)c2)cc1Cl,/,/,4,1,-12,-16,/,/
Cc1ccc(C2=NNC(c3cccc(F)c3)S2)cc1 (stereo not given),43,/,/,/,17,/,/,/
O=C(Nc1ccc(C(F)(F)F)cc1)N1C[C@@H]2N[C@H](C1)C2c1ccc(-c2ccccc2)cc1 (stereo not given in full),/,-55,/,?,/,/,-43,-24
